# From ChEMBL document CHEMBL4261658, “4-Hydroxy-3-nitro-5-ureido-benzenesulfonamides Selectively Target the Tumor-Associated Carbonic Anhydrase Isoforms IX and XII Showing Hypoxia-Enhanced Antiproliferative Profiles” (J Med Chem, 2018)
# Tests used:
# [1] = target: Carbonic anhydrase 1 (Homo sapiens, UniProt P00915); assay: Inhibition of recombinant human cytosolic carbonic anhydrase 1 preincubated for 15 mins by stopped flow CO2 hydration assay
# [2] = target: Carbonic anhydrase 9 (Homo sapiens, UniProt Q16790); assay: Inhibition of carbonic anhydrase 9 (unknown origin) preincubated for 15 mins by stopped flow CO2 hydration assay
# [3] = target: Carbonic anhydrase 12 (Homo sapiens, UniProt O43570)
# [4] = species on record: Homo sapiens; assay: Selectivity ratio of Ki for carbonic anhydrase 2 (unknown origin) to Ki for carbonic anhydrase 9 (unknown origin)
# [5] = test system: HT-29; assay: Cytotoxicity against human HT-29 cells assessed as reduction in cell viability after 48 hrs under normoxic conditions by MTT assay; assay type: functional, cell-based; settings: for IC50: HT-29, 48 h
# In short: (§1)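 Cells cultured in high-glucose DMEM with 20% FBS at 37 °C and 5% CO2, seeded at 1x10^4/well, then dosed 24 h later (0–200 μM) for 48 h. Hypoxia: 1% O2, 5% CO2, balance N2 in a hypoxic workstation; normoxia: 20% O2 in air, 5% CO2. MTT (1 mg/ml) for 30 min at 37 °C, formazan dissolved in DMSO, A550. Untreated control set to 100%; quadruplicates, ≥3 cell batches, mean ± S.E.M.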
# [6] = test system: MDA-MB-231; assay: Cytotoxicity against human MDA-MB-231 cells assessed as reduction in cell viability after 48 hrs under normoxic conditions by MTT assay; assay type: functional, cell-based; settings: for IC50: MDA-MB-231, 48 h; in short: as §1
# [7] = test system: PC-3; assay: Cytotoxicity against human PC3 cells assessed as reduction in cell viability after 48 hrs under normoxic conditions by MTT assay; assay type: functional, cell-based; settings: for IC50: PC-3, 48 h; in short: as §1
# [8] = test system: HT-29; assay: Cytotoxicity against human HT-29 cells assessed as reduction in cell viability after 48 hrs under hypoxic conditions by MTT assay; assay type: functional, cell-based; settings: for IC50: HT-29, 48 h; in short: as §1
# [9] = test system: MDA-MB-231; assay: Cytotoxicity against human MDA-MB-231 cells assessed as reduction in cell viability after 48 hrs under hypoxic conditions by MTT assay; assay type: functional, cell-based; settings: for IC50: MDA-MB-231, 48 h; in short: as §1
# [10] = test system: PC-3; assay: Cytotoxicity against human PC3 cells assessed as reduction in cell viability after 48 hrs under hypoxic conditions by MTT assay; assay type: functional, cell-based; settings: for IC50: PC-3, 48 h; in short: as §1
# [11] = test system: MDA-MB-231; assay: Cytotoxicity against human MDA-MB-231 cells assessed as cell viability at 200 uM after 48 hrs under hypoxic conditions by MTT assay (reference value: 100%); assay type: functional; settings: MDA-MB-231, 48 h, read-out: Activity; in short: as §1
# [12] = test system: MDA-MB-231; assay: Cytotoxicity against human MDA-MB-231 cells assessed as cell viability at 30 uM after 48 hrs under normoxic conditions by MTT assay (reference value: 100%); assay type: functional; settings: MDA-MB-231, 48 h, read-out: Activity; in short: as §1
# [13] = test system: MDA-MB-231; assay: Cytotoxicity against human MDA-MB-231 cells assessed as cell viability at 100 uM after 48 hrs under normoxic conditions by MTT assay (reference value: 100%); assay type: functional; settings: MDA-MB-231, 48 h, read-out: Activity; in short: as §1
# [14] = test system: MDA-MB-231; assay: Cytotoxicity against human MDA-MB-231 cells assessed as cell viability at 200 uM after 48 hrs under normoxic conditions by MTT assay (reference value: 100%); assay type: functional; settings: MDA-MB-231, 48 h, read-out: Activity; in short: as §1
# [15] = test system: MDA-MB-231; assay: Cytotoxicity against human MDA-MB-231 cells assessed as cell viability at 100 uM after 48 hrs under hypoxic conditions by MTT assay (reference value: 100%); assay type: functional; settings: MDA-MB-231, 48 h, read-out: Activity; in short: as §1
# [16] = test system: MDA-MB-231; assay: Cytotoxicity against human MDA-MB-231 cells assessed as cell viability at 30 uM after 48 hrs under hypoxic conditions by MTT assay (reference value: 100%); assay type: functional; settings: MDA-MB-231, 48 h, read-out: Activity; in short: as §1
# [17] = test system: PC-3; assay: Cytotoxicity against human PC3 cells assessed as cell viability at 30 uM after 48 hrs under normoxic conditions by MTT assay (reference value: 100%); assay type: functional; settings: PC-3, 48 h, read-out: Activity; in short: as §1
# [18] = test system: PC-3; assay: Cytotoxicity against human PC3 cells assessed as cell viability at 100 uM after 48 hrs under normoxic conditions by MTT assay (reference value: 100%); assay type: functional; settings: PC-3, 48 h, read-out: Activity; in short: as §1
# [19] = test system: PC-3; assay: Cytotoxicity against human PC3 cells assessed as cell viability at 200 uM after 48 hrs under normoxic conditions by MTT assay (reference value: 100%); assay type: functional; settings: PC-3, 48 h, read-out: Activity; in short: as §1
# [20] = test system: PC-3; assay: Cytotoxicity against human PC3 cells assessed as cell viability at 30 uM after 48 hrs under hypoxic conditions by MTT assay (reference value: 100%); assay type: functional; settings: PC-3, 48 h, read-out: Activity; in short: as §1
# [21] = test system: PC-3; assay: Cytotoxicity against human PC3 cells assessed as cell viability at 100 uM after 48 hrs under hypoxic conditions by MTT assay (reference value: 100%); assay type: functional; settings: PC-3, 48 h, read-out: Activity; in short: as §1
# [22] = test system: PC-3; assay: Cytotoxicity against human PC3 cells assessed as cell viability at 200 uM after 48 hrs under hypoxic conditions by MTT assay (reference value: 100%); assay type: functional; settings: PC-3, 48 h, read-out: Activity; in short: as §1
# [23] = test system: HT-29; assay: Cytotoxicity against human HT-29 cells assessed as cell viability at 30 uM after 48 hrs under normoxic conditions by MTT assay (reference value: 100%); assay type: functional; settings: Homo sapiens, HT-29, 48 h; read-out: Activity; in short: as §1
# [24] = test system: HT-29; assay: Cytotoxicity against human HT-29 cells assessed as cell viability at 100 uM after 48 hrs under normoxic conditions by MTT assay (reference value: 100%); assay type: functional; settings: Homo sapiens, HT-29, 48 h; read-out: Activity; in short: as §1
# [25] = test system: HT-29; assay: Cytotoxicity against human HT-29 cells assessed as cell viability at 200 uM after 48 hrs under normoxic conditions by MTT assay (reference value: 100%); assay type: functional; settings: Homo sapiens, HT-29, 48 h; read-out: Activity; in short: as §1
# [26] = test system: HT-29; assay: Cytotoxicity against human HT-29 cells assessed as cell viability at 30 uM after 48 hrs under hypoxic conditions by MTT assay (reference value: 100%); assay type: functional; settings: Homo sapiens, HT-29, 48 h; read-out: Activity; in short: as §1
# [27] = test system: HT-29; assay: Cytotoxicity against human HT-29 cells assessed as cell viability at 100 uM after 48 hrs under hypoxic conditions by MTT assay (reference value: 100%); assay type: functional; settings: Homo sapiens, HT-29, 48 h; read-out: Activity; in short: as §1
# [28] = test system: HT-29; assay: Cytotoxicity against human HT-29 cells assessed as cell viability at 200 uM after 48 hrs under hypoxic conditions by MTT assay (reference value: 100%); assay type: functional; settings: Homo sapiens, HT-29, 48 h; read-out: Activity; in short: as §1
# [29] = test system: MDA-MB-231; assay: Potency index, ratio of cytotoxicity against human MDA-MB-231 cells assessed as reduction in cell viability at 100 uM after 48 hrs under hypoxic conditions by MTT assay to cytotoxicity against human MDA-MB-231 cells assessed as reduction in cell viability at 100 uM after 48 hrs under normoxic conditions by MTT assay; assay type: functional
# [30] = test system: HT-29; assay: Cytotoxicity against human HT-29 cells assessed as cell viability at 300 uM after 48 hrs under hypoxic conditions by MTT assay (reference value: 100%); assay type: functional; settings: HT-29, 48 h, read-out: Activity
# [31] = target: Carbonic anhydrase 2 (Homo sapiens, UniProt P00918); assay: Inhibition of carbonic anhydrase 2 (unknown origin) preincubated for 15 mins by stopped flow CO2 hydration assay
# Sequence of Carbonic anhydrase 1 (P00915 whole entry): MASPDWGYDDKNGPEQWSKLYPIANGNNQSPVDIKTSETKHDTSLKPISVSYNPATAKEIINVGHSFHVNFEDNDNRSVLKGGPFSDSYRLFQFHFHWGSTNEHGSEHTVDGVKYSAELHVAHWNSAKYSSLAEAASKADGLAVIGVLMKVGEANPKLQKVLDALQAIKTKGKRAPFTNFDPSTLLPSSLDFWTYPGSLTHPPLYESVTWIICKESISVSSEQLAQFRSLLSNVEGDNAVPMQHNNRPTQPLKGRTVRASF
# Sequence of Carbonic anhydrase 12 (O43570 whole entry): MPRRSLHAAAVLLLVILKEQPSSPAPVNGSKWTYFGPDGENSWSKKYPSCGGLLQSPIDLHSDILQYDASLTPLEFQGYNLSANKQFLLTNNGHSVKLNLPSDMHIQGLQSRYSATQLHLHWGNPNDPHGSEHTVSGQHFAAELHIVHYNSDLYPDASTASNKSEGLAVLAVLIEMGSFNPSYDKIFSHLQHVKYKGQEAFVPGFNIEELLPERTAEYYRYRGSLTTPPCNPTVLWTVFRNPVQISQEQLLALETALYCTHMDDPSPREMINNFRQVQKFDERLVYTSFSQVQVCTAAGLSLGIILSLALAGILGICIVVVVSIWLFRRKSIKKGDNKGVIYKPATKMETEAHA
SMILES,Ki [2] [µM],Ki [3] [µM],Ratio Ki [4],Activity [5],IC50 [5] [µM],Activity [6],IC50 [6] [µM],Activity [7],IC50 [7] [µM],Activity [8],IC50 [8] [µM],Activity [9],IC50 [9] [µM],Activity [10],IC50 [10] [µM],viability at 200 µM [11] [%],viability at 30 µM [12] [%],viability at 100 µM [13] [%],viability at 200 µM [14] [%],viability at 100 µM [15] [%],also measured
NS(=O)(=O)c1cc(NC(=O)Nc2ccc3c(c2)OCO3)c(O)c([N+](=O)[O-])c1,0.15,0.25,30,Dose-dependent effect,> 200,Dose-dependent effect,> 200,Dose-dependent effect,> 200,Dose-dependent effect,79.5,Dose-dependent effect,> 200,Dose-dependent effect,> 200,67.5,105,95,103,92.2,Ki [1]: > 50 µM; viability at 30 µM [16]: 105%; viability at 30 µM [17]: 80.1%; viability at 100 µM [18]: 65.9%; viability at 200 µM [19]: 61.6%; viability at 30 µM [20]: 101%; viability at 100 µM [21]: 77.5%; viability at 200 µM [22]: 70.2%; viability at 30 µM [23]: 71.5%; viability at 100 µM [24]: 62.7%; viability at 200 µM [25]: 60.4%; viability at 30 µM [26]: 28.3%; viability at 100 µM [27]: 22.8%; viability at 200 µM [28]: 24.6%
NS(=O)(=O)c1cc(NC(=O)NCc2ccco2)c(O)c([N+](=O)[O-])c1,0.39,0.53,,,,,,,,,,,,,,,,,,,Ki [1]: > 50 µM
NS(=O)(=O)c1cc(NC(=O)Nc2cc(C(F)(F)F)cc(C(F)(F)F)c2)c(O)c([N+](=O)[O-])c1,0.34,0.46,5,Dose-dependent effect,60.2,Dose-dependent effect,196,Dose-dependent effect,68.6,Dose-dependent effect,133,Dose-dependent effect,63.2,Dose-dependent effect,70.6,20.2,106,101,45.8,19.8,viability at 30 µM [16]: 100%; viability at 30 µM [17]: 118%; viability at 100 µM [18]: 23.4%; viability at 200 µM [19]: 20.9%; viability at 30 µM [20]: 109%; viability at 100 µM [21]: 20.1%; viability at 200 µM [22]: 19.6%; viability at 30 µM [23]: 102%; viability at 100 µM [24]: 22.7%; viability at 30 µM [26]: 98.6%; viability at 100 µM [27]: 63.6%; Ratio [29]: 4; viability at 300 µM [30]: 25.6%
NS(=O)(=O)c1cc(NC(=O)Nc2ccccc2)c(O)c([N+](=O)[O-])c1,0.94,0.83,3,,,,,,,,,,,,,,,,,,Ki [1]: > 50 µM
NS(=O)(=O)c1cc(NC(=O)NCCc2ccccc2)c(O)c([N+](=O)[O-])c1,0.11,0.31,28,Dose-dependent effect,> 200,Dose-dependent effect,> 200,Dose-dependent effect,> 200,Dose-dependent effect,> 200,Dose-dependent effect,194,Dose-dependent effect,> 200,48.2,108,107,85.1,79.8,viability at 30 µM [16]: 72%; viability at 30 µM [17]: 115%; viability at 100 µM [18]: 68.5%; viability at 200 µM [19]: 63.5%; viability at 30 µM [20]: 85.2%; viability at 100 µM [21]: 62.7%; viability at 200 µM [22]: 61.9%; viability at 30 µM [23]: 97.6%; viability at 100 µM [24]: 85.8%; viability at 200 µM [25]: 80.7%; viability at 30 µM [26]: 76.7%; viability at 100 µM [27]: 57.3%; viability at 200 µM [28]: 53.8%
NS(=O)(=O)c1cc(NC(=O)Nc2ccc(C(F)(F)F)cc2)c(O)c([N+](=O)[O-])c1,0.63,0.95,,,,,,,,,,,,,,,,,,,Ki [31]: 0.2 µM
CC(=O)OC[C@@H]1O[C@@H](OC(C)=O)[C@@H](NC(=O)Nc2cc(S(N)(=O)=O)cc([N+](=O)[O-])c2O)[C@H](OC(C)=O)[C@H]1OC(C)=O,0.29,0.79,,Dose-dependent effect,> 200,Dose-dependent effect,> 200,Dose-dependent effect,> 200,Dose-dependent effect,> 200,Dose-dependent effect,> 200,Dose-dependent effect,> 200,65.9,100,111,103,90.7,viability at 30 µM [16]: 99.5%; viability at 30 µM [17]: 59.6%; viability at 100 µM [18]: 67.5%; viability at 200 µM [19]: 68.3%; viability at 30 µM [20]: 91.5%; viability at 100 µM [21]: 85.2%; viability at 200 µM [22]: 70.6%; viability at 30 µM [23]: 111%; viability at 100 µM [24]: 100%; viability at 200 µM [25]: 103%; viability at 30 µM [26]: 95.6%; viability at 100 µM [27]: 79.8%; viability at 200 µM [28]: 84.8%
